Experimental data taken from ChEMBL document CHEMBL4689842, “EUbOPEN Chemogenomics Library wave 1” (2021).

How the values were obtained:
Fibroblast = assay: Incucyte cell viability with human fibroblast; format: toxicity, cell-based; conditions: 10 µM, compound concentration 10 uM; also: filed as whole numbers so only -1 and 0 and 1 occur
HEK-293T = assay: Multiplex assay against HEK293T; format: toxicity, cell-based; conditions: human;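 as to Population Tubulin-Different-Phenotype (%): share of the cells with healthy nuclei that show this phenotype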
Method in brief: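 Hoechst33342, BioTracker Green Microtubule Cytoskeleton Dye, MitoTracker Red and Annexin V Alexa Fluor 680 were added to live cells at seeding, and imaging on a CQ1 microscope at 37°C and 5% CO2 followed compound addition. Gating by CellPathfinder machine learning separated cells into Hoechst high-intensity objects or normal cells, then normal cells into healthy, pyknosed or fragmented nuclei, then pyknosed cells into mitotic or apoptotic. Per cents of healthy-nucleus cells are reported for the tubulin, mitochondrial-mass and membrane-permeability phenotypes.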

[1] = 12 h, 1 µM, compound concentration 1 uM, replicate 1
[2] = 12 h, 1 µM, compound concentration 1 uM, replicate 2
[3] = 12 h, 10 µM, compound concentration 10 uM, replicate 1
[4] = 12 h, 10 µM, compound concentration 10 uM, replicate 2
[5] = 24 h, 1 µM, compound concentration 1 uM, replicate 1
[6] = 24 h, 1 µM, compound concentration 1 uM, replicate 2
[7] = 24 h, 10 µM, compound concentration 10 uM, replicate 1
[8] = 24 h, 10 µM, compound concentration 10 uM, replicate 2
[9] = 48 h, 1 µM, compound concentration 1 uM, replicate 1
[10] = 48 h, 1 µM, compound concentration 1 uM, replicate 2
[11] = 48 h, 10 µM, compound concentration 10 uM, replicate 1
[12] = 48 h, 10 µM, compound concentration 10 uM, replicate 2

COc1cc2c(NC3CCN(C(C)C)CC3)nc(N3CCC(F)(F)CC3)nc2cc1OCCCN1CCCC1
Growth Rate (Fibroblast; 0 h, replicate number 2, timepoint 0 hours): 0 | Growth Rate (Fibroblast; 6 h, replicate number 2, timepoint 6 hours): 1 | Growth Rate (Fibroblast; 12 h, replicate number 1, timepoint 12 hours): 1 | Growth Rate (Fibroblast; 18 h, replicate number 1, timepoint 18 hours): 1 | Growth Rate (Fibroblast; 18 h, replicate number 2, timepoint 18 hours): 0 | Growth Rate (Fibroblast; 24 h, replicate number 1, timepoint 24 hours): 1 | Growth Rate (Fibroblast; 24 h, replicate number 2, timepoint 24 hours): 0 | Population Apoptotic (%) (HEK-293T; [1]): 67% | Population Fragmented Nuclei (%) (HEK-293T; [1]): 16% | Population Healthy Nuclei (%) (HEK-293T; [1]): 32% | Population Hoechst High Intensity Objects (%) (HEK-293T; [1]): 19% | Population Membrane Permeable-Phenotype (%) (HEK-293T; [1]): 0% | Population Mitochondria Different-Phenotype (%) (HEK-293T; [1]): 96% | Population Mitotic Cells (%) (HEK-293T; [1]): 32% | Population Normal (%) (HEK-293T; [1]): 80% | Population Pyknosed Nuclei (%) (HEK-293T; [1]): 50% | Population Tubulin-Different-Phenotype (%) (HEK-293T; [1]): 76% | Total Cell Count (HEK-293T; [1]): 324 | Population Apoptotic (%) (HEK-293T; [2]): 37% | Population Fragmented Nuclei (%) (HEK-293T; [2]): 8% | Population Healthy Nuclei (%) (HEK-293T; [2]): 40% | Population Hoechst High Intensity Objects (%) (HEK-293T; [2]): 6% | Population Membrane Permeable-Phenotype (%) (HEK-293T; [2]): 4% | Population Mitochondria Different-Phenotype (%) (HEK-293T; [2]): 56% | Population Mitotic Cells (%) (HEK-293T; [2]): 62% | Population Normal (%) (HEK-293T; [2]): 93% | Population Pyknosed Nuclei (%) (HEK-293T; [2]): 51% | Population Tubulin-Different-Phenotype (%) (HEK-293T; [2]): 48% | Total Cell Count (HEK-293T; [2]): 235 | Population Apoptotic (%) (HEK-293T; [3]): 90% | Population Fragmented Nuclei (%) (HEK-293T; [3]): 8% | Population Healthy Nuclei (%) (HEK-293T; [3]): 26% | Population Hoechst High Intensity Objects (%) (HEK-293T; [3]): 18% | Population Membrane Permeable-Phenotype (%) (HEK-293T; [3]): 0% | Population Mitochondria Different-Phenotype (%) (HEK-293T; [3]): 100% | Population Mitotic Cells (%) (HEK-293T; [3]): 9% | Population Normal (%) (HEK-293T; [3]): 81% | Population Pyknosed Nuclei (%) (HEK-293T; [3]): 64% | Population Tubulin-Different-Phenotype (%) (HEK-293T; [3]): 98% | Total Cell Count (HEK-293T; [3]): 298 | Population Apoptotic (%) (HEK-293T; [4]): 92% | Population Fragmented Nuclei (%) (HEK-293T; [4]): 7% | Population Healthy Nuclei (%) (HEK-293T; [4]): 24% | Population Hoechst High Intensity Objects (%) (HEK-293T; [4]): 6% | Population Mitochondria Different-Phenotype (%) (HEK-293T; [4]): 98% | Population Mitotic Cells (%) (HEK-293T; [4]): 7% | Population Normal (%) (HEK-293T; [4]): 93% | Population Pyknosed Nuclei (%) (HEK-293T; [4]): 68% | Population Tubulin-Different-Phenotype (%) (HEK-293T; [4]): 96% | Total Cell Count (HEK-293T; [4]): 245 | Population Apoptotic (%) (HEK-293T; [5]): 61% | Population Fragmented Nuclei (%) (HEK-293T; [5]): 16% | Population Healthy Nuclei (%) (HEK-293T; [5]): 42% | Population Hoechst High Intensity Objects (%) (HEK-293T; [5]): 24% | Population Membrane Permeable-Phenotype (%) (HEK-293T; [5]): 1% | Population Mitochondria Different-Phenotype (%) (HEK-293T; [5]): 77% | Population Mitotic Cells (%) (HEK-293T; [5]): 38% | Population Normal (%) (HEK-293T; [5]): 75% | Population Pyknosed Nuclei (%) (HEK-293T; [5]): 41% | Population Tubulin-Different-Phenotype (%) (HEK-293T; [5]): 51% | Total Cell Count (HEK-293T; [5]): 348 | Population Apoptotic (%) (HEK-293T; [6]): 39% | Population Fragmented Nuclei (%) (HEK-293T; [6]): 6% | Population Healthy Nuclei (%) (HEK-293T; [6]): 60% | Population Hoechst High Intensity Objects (%) (HEK-293T; [6]): 12% | Population Membrane Permeable-Phenotype (%) (HEK-293T; [6]): 4% | Population Mitochondria Different-Phenotype (%) (HEK-293T; [6]): 45% | Population Mitotic Cells (%) (HEK-293T; [6]): 60% | Population Normal (%) (HEK-293T; [6]): 87% | Population Pyknosed Nuclei (%) (HEK-293T; [6]): 33% | Population Tubulin-Different-Phenotype (%) (HEK-293T; [6]): 45% | Total Cell Count (HEK-293T; [6]): 272 | Population Apoptotic (%) (HEK-293T; [7]): 85% | Population Fragmented Nuclei (%) (HEK-293T; [7]): 11% | Population Healthy Nuclei (%) (HEK-293T; [7]): 23% | Population Hoechst High Intensity Objects (%) (HEK-293T; [7]): 24% | Population Membrane Permeable-Phenotype (%) (HEK-293T; [7]): 0% | Population Mitochondria Different-Phenotype (%) (HEK-293T; [7]): 100% | Population Mitotic Cells (%) (HEK-293T; [7]): 14% | Population Normal (%) (HEK-293T; [7]): 75% | Population Pyknosed Nuclei (%) (HEK-293T; [7]): 65% | Population Tubulin-Different-Phenotype (%) (HEK-293T; [7]): 91% | Total Cell Count (HEK-293T; [7]): 324 | Population Apoptotic (%) (HEK-293T; [8]): 95% | Population Fragmented Nuclei (%) (HEK-293T; [8]): 7% | Population Healthy Nuclei (%) (HEK-293T; [8]): 25% | Population Hoechst High Intensity Objects (%) (HEK-293T; [8]): 14% | Population Membrane Permeable-Phenotype (%) (HEK-293T; [8]): 1% | Population Mitochondria Different-Phenotype (%) (HEK-293T; [8]): 92% | Population Mitotic Cells (%) (HEK-293T; [8]): 4% | Population Normal (%) (HEK-293T; [8]): 85% | Population Pyknosed Nuclei (%) (HEK-293T; [8]): 67% | Population Tubulin-Different-Phenotype (%) (HEK-293T; [8]): 86% | Total Cell Count (HEK-293T; [8]): 244 | Population Apoptotic (%) (HEK-293T; [9]): 55% | Population Fragmented Nuclei (%) (HEK-293T; [9]): 19% | Population Healthy Nuclei (%) (HEK-293T; [9]): 41% | Population Hoechst High Intensity Objects (%) (HEK-293T; [9]): 25% | Population Membrane Permeable-Phenotype (%) (HEK-293T; [9]): 4% | Population Mitochondria Different-Phenotype (%) (HEK-293T; [9]): 38% | Population Mitotic Cells (%) (HEK-293T; [9]): 44% | Population Normal (%) (HEK-293T; [9]): 75% | Population Pyknosed Nuclei (%) (HEK-293T; [9]): 38% | Population Tubulin-Different-Phenotype (%) (HEK-293T; [9]): 38% | Total Cell Count (HEK-293T; [9]): 368 | Population Apoptotic (%) (HEK-293T; [10]): 17% | Population Fragmented Nuclei (%) (HEK-293T; [10]): 8% | Population Healthy Nuclei (%) (HEK-293T; [10]): 78% | Population Hoechst High Intensity Objects (%) (HEK-293T; [10]): 12% | Population Membrane Permeable-Phenotype (%) (HEK-293T; [10]): 7% | Population Mitochondria Different-Phenotype (%) (HEK-293T; [10]): 9% | Population Mitotic Cells (%) (HEK-293T; [10]): 82% | Population Normal (%) (HEK-293T; [10]): 87% | Population Pyknosed Nuclei (%) (HEK-293T; [10]): 12% | Population Tubulin-Different-Phenotype (%) (HEK-293T; [10]): 33% | Total Cell Count (HEK-293T; [10]): 508 | Population Apoptotic (%) (HEK-293T; [11]): 89% | Population Fragmented Nuclei (%) (HEK-293T; [11]): 18% | Population Healthy Nuclei (%) (HEK-293T; [11]): 10% | Population Hoechst High Intensity Objects (%) (HEK-293T; [11]): 26% | Population Membrane Permeable-Phenotype (%) (HEK-293T; [11]): 3% | Population Mitochondria Different-Phenotype (%) (HEK-293T; [11]): 96% | Population Mitotic Cells (%) (HEK-293T; [11]): 10% | Population Normal (%) (HEK-293T; [11]): 73% | Population Pyknosed Nuclei (%) (HEK-293T; [11]): 70% | Population Tubulin-Different-Phenotype (%) (HEK-293T; [11]): 82% | Total Cell Count (HEK-293T; [11]): 347 | Population Apoptotic (%) (HEK-293T; [12]): 94% | Population Fragmented Nuclei (%) (HEK-293T; [12]): 8% | Population Healthy Nuclei (%) (HEK-293T; [12]): 38% | Population Hoechst High Intensity Objects (%) (HEK-293T; [12]): 21% | Population Membrane Permeable-Phenotype (%) (HEK-293T; [12]): 5% | Population Mitochondria Different-Phenotype (%) (HEK-293T; [12]): 97% | Population Mitotic Cells (%) (HEK-293T; [12]): 5% | Population Normal (%) (HEK-293T; [12]): 78% | Population Pyknosed Nuclei (%) (HEK-293T; [12]): 53% | Population Tubulin-Different-Phenotype (%) (HEK-293T; [12]): 84% | Total Cell Count (HEK-293T; [12]): 232
